# pIC50: −log10 of the molar value. Active and inactive are the calls of the source. The calls are words filed in the database; no cut-off is given here.
# Key:
# Melanocortin receptor 4 [1] = target: T1, Melanocortin receptor 4 (Homo sapiens, UniProt P32245); assay: Displacement of Eu-NDP-alpha-MSH from human melanocortin 4 receptor expressed in HEK293 cells; type: cell-based
# Method in brief: (§1)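 HEK293 cells overexpressing hMC4R, plated at 12,000 cells/well and grown 3 days. Incubated 40 min at 37 °C, washed 4 times in Tris-HCl/BSA/NaCl, then enhancement solution added for 30 min at 37 °C before time-resolved Eu read-out. IC50 averaged over n independent experiments, each in quadruplicate.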
# Melanocortin receptor 4 [2] = target: T1, Melanocortin receptor 4; assay: Displacement of Eu-NDP-alpha-MSH from human melanocortin 4 receptor expressed in HEK293 cells at 1 pM to 10 uM; type: cell-based; method in brief: as §1
# T1 sequence (P32245 whole entry): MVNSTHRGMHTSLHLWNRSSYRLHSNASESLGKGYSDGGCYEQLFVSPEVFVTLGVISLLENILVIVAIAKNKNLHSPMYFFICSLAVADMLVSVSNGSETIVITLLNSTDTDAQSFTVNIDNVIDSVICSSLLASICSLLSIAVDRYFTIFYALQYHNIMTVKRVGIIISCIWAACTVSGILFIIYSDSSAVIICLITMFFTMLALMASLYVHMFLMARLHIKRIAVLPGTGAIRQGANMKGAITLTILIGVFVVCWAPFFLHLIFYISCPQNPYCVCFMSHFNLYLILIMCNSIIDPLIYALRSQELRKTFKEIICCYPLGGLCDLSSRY
pIC50 (Melanocortin receptor 4 [1]),Activity (Melanocortin receptor 4 [2]),Structure (SMILES)
6.40,,"CC(C)C(O)CCC(C)C(O)CCC(C)C(CCC(O)C(C)CCC(O)C(C)CCC(OCCCCCCn1cc(CCCC(=O)N[C@@H](Cc2cnc[nH]2)C(=O)N[C@@H](Cc2ccccc2)C(=O)N[C@@H](CCCNC(=N)N)C(=O)N[C@@H](Cc2c[nH]c3ccccc23)C(N)=O)nn1)C(C)C)OCCCCCCn1cc(CCCC(=O)N[C@@H](Cc2cnc[nH]2)C(=O)N[C@@H](Cc2ccccc2)C(=O)NC(CCCNC(=N)N)C(=O)N[C@@H](Cc2c[nH]c3ccccc23)C(N)=O)nn1 (single isomer, unassigned)"
5.48,,CC(C)C(O)CCC(C)C(O)CCC(C)C(O)CCC(OCCCCCCn1cc(CCCC(=O)N[C@@H](Cc2cnc[nH]2)C(=O)N[C@H](Cc2ccccc2)C(=O)N[C@@H](CCCN=C(N)N)C(=O)N[C@@H](Cc2c[nH]c3ccccc23)C(N)=O)nn1)C(C)CCC(O)C(C)CCC(O)C(C)C (some centres not stated)
5.96,,N=C(N)NCCC[C@H](NC(=O)C(Cc1ccccc1)NC(=O)[C@@H](N)Cc1cnc[nH]1)C(=O)N[C@@H](Cc1c[nH]c2ccccc12)C(=O)O (stereo in doubt)
6.05,,C#CCCCC(=O)N[C@@H](Cc1cnc[nH]1)C(=O)N[C@H](Cc1ccccc1)C(=O)N[C@@H](CCCNC(=N)N)C(=O)N[C@@H](Cc1c[nH]c2ccccc12)C(N)=O

# More lines, now with the values behind:
Structure (SMILES),pIC50 (Melanocortin receptor 4 [1]),Activity (Melanocortin receptor 4 [2])
C#CCCCC(=O)N[C@@H](CO)C(N)=O,,inactive
CC(C)C(O)CCC(C)C(O)CCC(C)C(O)CCC(OCCCCCCn1cc(CCCC(=O)N[C@@H](CO)C(N)=O)nn1)C(C)CCC(O)C(C)CCC(O)C(C)C (some centres not stated),,inactive
CC(C)C(O)CCC(C)C(O)CCC(C)C(CCC(O)C(C)CCC(O)C(C)CCC(OCCCCCCn1cc(CCCC(=O)N[C@@H](CO)C(N)=O)nn1)C(C)C)OCCCCCCn1cc(CCCC(=O)N[C@@H](CO)C(N)=O)nn1 (some centres not stated),,inactive
